# Results from different studies.
# Lines come from different studies, so protocols differ.
# CDC7: Cell division cycle 7-related protein kinase (CDC7, Homo sapiens, UniProt O00311)
# SIRT2: NAD-dependent protein deacetylase sirtuin-2 (SIRT2, Homo sapiens, UniProt Q8IXJ6)
# AMY2: Pancreatic alpha-amylase (AMY2, Sus scrofa, UniProt P00690)
# RORC: Nuclear receptor ROR-gamma (RORC, Homo sapiens, UniProt P51449)
# SLC22A8: Organic anion transporter 3 (SLC22A8, Homo sapiens, UniProt Q8TCC7)
Structure (SMILES),target,assay,system,conditions,IC50 [nM]
CC(C)[C@@H](N)c1nc2cc(-c3ccncc3F)sc2c(=O)[nH]1,CDC7,"enzyme activity, inhibitor",,,1470
C=C(C)[C@@H]1CCC(C)=C[C@H]1c1c(O)cc(CCCCC)cc1O,"Prostaglandin E synthase (PTGES, Homo sapiens, UniProt O14684)","enzyme activity, inhibitor",,,> 10000
CCCCCCCCCCCCNC(=S)NCCCC[C@H](NC(=O)OCc1ccccc1)C(=O)N[C@@H](C)C(=O)N[C@@H](CCCNC(=N)N)C(N)=O,SIRT2,"enzyme activity, inhibitor",,,140
O=C1Nc2ccc(Cl)cc2/C1=N/NS(=O)(=O)c1ccc(Br)cc1,AMY2,"enzyme activity, inhibitor",,,12800
O=C(O)c1ccnc2c(O)cccc12,"Lysine-specific demethylase 4D (KDM4D, Homo sapiens, UniProt Q6B0I6)","enzyme activity, inhibitor, AlphaScreen",,,7300
CCCCCCCCCCCCNC(=S)NCCCC[C@H](NC(C)=O)C(=O)N[C@@H](C)C(=O)N[C@@H](CCCNC(=N)N)C(N)=O,SIRT2,"enzyme activity, inhibitor",,,50
O=S(=O)(c1cncc(C(F)(F)F)c1)N1CCc2ccc(OCc3c(F)cccc3Cl)cc21,RORC,"ligand displacement, radioligand",,,290
CN(C(=O)n1cnc(-c2ccc[n+]([O-])c2)c1)C1CCCCC1,SLC22A8,"transporter uptake, inhibitor",HEK293,,> 33300
COc1cccc(S(=O)(=O)N2CCc3ccc(OCc4c(F)cccc4Cl)cc32)c1,RORC,"ligand displacement, radioligand",,,250
Cc1ccc2cc(C=NN=C3CS(=O)(=O)N(C)c4ccccc43)c(Cl)nc2c1,"Amine oxidase [flavin-containing] A (Maoa, Rattus norvegicus, UniProt P21396)","enzyme activity, inhibitor, fluorescence",,,1820
CC1CN(S(=O)(=O)c2cccc(C(F)(F)F)c2)c2cc(OCc3c(F)cccc3Cl)ccc21 (stereo not drawn),RORC,"ligand displacement, radioligand",,,180
COc1ccc(S(=O)(=O)N/N=C2\C(=O)Nc3ccc([N+](=O)[O-])cc32)cc1,AMY2,"enzyme activity, inhibitor",,,8200
OC[C@@H]1[C@@H](O)[C@H](O)[C@@H](O)[C@@H]2O[C@H]12,"Beta-glucosidase (GBA2, Homo sapiens, UniProt Q9HCG7)","enzyme activity, inhibitor",,"pH 7, lysate",7480
O=S(=O)(c1cccc(C(F)(F)F)c1)N1CCc2ccc(OCc3c(Cl)cncc3C(F)(F)F)cc21,RORC,"ligand displacement, radioligand",,,190
CC(C)C[C@H](NC(=O)[C@H](Cc1ccccc1)NC(=O)[C@@H](N)Cc1ccc(O)cc1)C(=O)N[C@@H](Cc1ccccc1)C(=O)N[C@@H](CCCNC(=N)N)C(=O)N1CCC[C@H]1C(=O)N[C@@H](CCCNC(=N)N)C(=O)N[C@@H](CC(N)=O)C(N)=O,"Neuromedin-U receptor 1 (Mus musculus, UniProt O55040)","ligand displacement, radioligand",,cell membranes,0.38
Cc1ccc(NC(=O)c2ccc(C)c(C(F)(F)F)c2)cc1C#Cc1nn(C2CCC(O)CC2)c2ncnc(N)c12 (stereo not drawn),"Fibroblast growth factor receptor 3 (FGFR3, Homo sapiens, UniProt P22607)","enzyme activity, inhibitor, radiometric",,,120
C=C(NC(=O)[C@H](CCCCNC(=S)CCCCCCCCCCCCC)NS(C)(=O)=O)C(=O)N[C@@H](CCCNC(=N)N)C(N)=O,SIRT2,"enzyme activity, inhibitor",,,30
O=C1NCCC12CCN(c1c(Cl)cncc1-c1ccc3cccnc3c1)CC2,"Cyclin-dependent kinase 19, with cyclin C (CDK19, Homo sapiens, UniProt Q9BWU1)",ligand displacement,,,72
O=S(=O)(c1cccc(Cl)c1)N1CCc2ccc(OCc3c(F)cccc3Cl)cc21,RORC,"ligand displacement, radioligand",,,370
CC(C)[C@H](N)c1nc2cc(-c3ccnc(F)c3)sc2c(=O)[nH]1,CDC7,"enzyme activity, inhibitor",,,71.7
Cc1cccc(Nc2ccccc2C(=O)O)c1C,SLC22A8,"transporter uptake, inhibitor",,,1750
Cc1nccc2c1c(=O)n(C)c1cc(OC[C@@H](N)CC(C)C)c(C#N)cc21,"Cyclin-G-associated kinase (GAK, Homo sapiens, UniProt O14976)","enzyme activity, inhibitor, radiometric",,,60
CC(C)[C@H]1CC[C@H](C(=O)N[C@H](Cc2ccccc2)C(=O)O)CC1,SLC22A8,"transporter uptake, inhibitor",,,860
O=C(O)C1=CC(=C(c2ccc(O)c(C(=O)O)c2)c2ccc(O)c(C(=O)O)c2)C=CC1=O,"Flap endonuclease 1 (Homo sapiens, UniProt P39748)","enzyme activity, inhibitor, fluorescence",,with preincubation,630
CN1CCN(c2ccnc(C(=O)N3CCC[C@H](C(=O)Nc4cccc(-c5ccc6c(c5)C(=O)NC6)c4)C3)c2)CC1,"Histone lysine demethylase PHF8, PHD (PHF8, Homo sapiens, UniProt Q9UPP1)","cell-free assay, inhibitor, TR-FRET",,,> 100000
O=S(=O)(c1cccc(C(F)(F)F)c1)N1c2cc(OCc3c(F)cccc3Cl)ccc2CC1C(F)(F)F (stereo not drawn),RORC,"ligand displacement, radioligand",,,190
COc1cc(C=Cc2cc(-c3ccccc3)nc(O)n2)ccc1O,AMY2,"enzyme activity, inhibitor, absorbance",,,23700
CCCCCCCCCCCCCC(=O)Oc1ccc2ccc(=O)oc2c1,"DNA polymerase I, thermostable (polA, Thermus aquaticus, UniProt P19821)","enzyme activity, inhibitor",,,113000
COc1ccc2c(Oc3ccc4c(C(=O)Nc5ccccc5N)cccc4c3)ccnc2c1,"Voltage-dependent L-type calcium channel subunit alpha-1C (CACNA1C, Homo sapiens, UniProt Q13936)","ion current, inhibitor",,,> 10000
COc1ccc(S(=O)(=O)N/N=C2\C(=O)Nc3ccc(Cl)cc32)cc1,AMY2,"enzyme activity, inhibitor",,,13100
C=CC(=O)Nc1cc(Nc2nccc(Nc3cc(Cl)c(F)cc3C(C)(C)O)n2)c(OC)cc1N1CC[C@@H](N(C)C)C1,"Tyrosine-protein kinase Fes/Fps (FES, Homo sapiens, UniProt P07332)","enzyme activity, inhibitor",,with preincubation,1760
COc1ccc(Cl)cc1COc1ccc2c(c1)N(S(=O)(=O)c1cccc(C(F)(F)F)c1)CC2,RORC,"ligand displacement, radioligand",,,170
COc1oc(=O)c2cc(N)ccc2c1Cl,"Rhomboid protease GlpG (glpG, Escherichia coli, UniProt P09391)","enzyme activity, inhibitor",,,1600
CCCCCCCCCCCCNC(=S)NCCCC[C@H](NC(=O)C1CCCCC1)C(=O)N[C@H](C)C(=O)N[C@@H](CCCNC(=N)N)C(N)=O,SIRT2,"enzyme activity, inhibitor",,,160
O=S(=O)(c1ccc(F)cc1)N1CCc2ccc(OCc3c(F)cccc3Cl)cc21,RORC,"ligand displacement, radioligand",,,500
Cc1cnc(-c2ccc(-c3ccc(NC(=O)Nc4c(F)cc(F)cc4F)cc3F)c3c2C(=O)NC3)[nH]1,"Serine/threonine-protein kinase 24 (STK24, Homo sapiens, UniProt Q9Y6E0)","enzyme activity, inhibitor",,,41.5
